Measurements pooled from the literature.
Each line is one published result; the experiments were not run side by side.
CDK14 with cyclin Y: Cyclin-dependent kinase 14, with cyclin Y (CDK14, Homo sapiens, UniProt O94921)
CDK14: Cyclin-dependent kinase 14 (CDK14, Homo sapiens, UniProt O94921)

`COc1ccc2oc(-c3ccc4nc(N)oc4c3)c/c(=N\c3ccccc3NC(=O)CCN)c2c1` gave a remaining binding of 100% (CDK14 with cyclin Y; binding; 1 µM).
`CO[C@@H]1[C@H](N(C)C(=O)c2ccccc2)C[C@H]2O[C@]1(C)n1c3ccccc3c3c4c(c5c6ccccc6n2c5c31)C(=O)NC4` gave an inhibition of 0% (CDK14; enzyme activity; inhibitor; 1 µM).
With `CN1CCN(C(=O)c2ccc(NC(=O)Nc3ccc(N(C)c4ccnc(Nc5ccc(CS(C)(=O)=O)cc5)n4)cc3)cc2)CC1` the remaining binding was 81% (CDK14; binding; competition with immobilised ligand; 1 µM).
With `CC(C)S(=O)(=O)c1ccc2nccc(Nc3ccc4sc(C5CCCC5)nc4c3)c2c1` the activity vs control was 110% (CDK14 with cyclin Y; enzyme activity; inhibitor; 1 µM).
The remaining binding of `Cc1ccc(NC(=O)c2ccnc(C(F)(F)F)c2)cc1-c1cc(OCCO)nc(N2CCOCC2)c1` is reported as 100% (CDK14; binding; competition with immobilised ligand; 1 µM).
The inhibition of `CC#CC(=O)N1CCC[C@H]1c1nc(-c2ccc(C(=O)Nc3ccccn3)cc2)c2c(N)nccn12` is reported as 4% (CDK14; enzyme activity; inhibitor; 1 µM).
`C1=C/COCc2cc(ccc2OCCN2CCCC2)Nc2nccc(n2)-c2cccc(c2)COC/1` has a remaining signal of 87% (CDK14; cell-free assay; 0.1 µM).
`CCCCC(=O)Nc1ccc(-c2ccc3ncn(CCC)c(=O)c3c2)cn1` has a remaining binding of 100% (CDK14; binding; competition with immobilised ligand; 0.5 µM).
